# From PubChem
# Shown are actives, neighbours in structure and some others; about 2.3% of the full set was active somewhere.
# Scp1 inh – inhibitors of human Scp-1 phosphatase | Q9GZU7 | Recombinant Scp1, phosphopeptide, malachite green phosphate absorbance | inhibition, % at 20 µM | 340,000 compounds, 0.88% hits;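 active means inhibition above about 50% at 20 µM, limit read from the data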;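 further: plate controls were DMSO wells with enzyme for no effect and wells lacking enzyme for full effect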
#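 System: truncated SCP-1 phosphatase (76-261aa); medium: Tris acetate buffer pH 5.5 with MgCl2 and Tween-20; incubation: 45 min room-temperature reaction, 5 min colour, 30 min stabiliser; compound: single 20 µM dose, 1% DMSO; reagent: Phosphorylated 17-residue peptide substrate; read-out: % inhibition at 20 µM; technique: colorimetric free-phosphate detection, absorbance 630 nm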
# SUMO1-SIM PPI – modulators of human SUMO1-mediated protein-protein interactions; P63165; SUMO1 binding to a labelled peptide, TR-FRET, 1 h; inhibition, % at 20 µM; 360,000 compounds, 0.33% hits; in the data active means inhibition above about 37%
# Target sequence (P63165 whole entry, looked up): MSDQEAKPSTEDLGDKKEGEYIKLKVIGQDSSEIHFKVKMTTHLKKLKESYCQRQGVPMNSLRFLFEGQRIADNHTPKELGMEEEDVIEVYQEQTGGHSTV
# STEP inh – STEP (human) phosphatase inhibition | recombinant STEP, OMFP fluorogenic substrate, fluorescence | 360,000 compounds, 0.25% hits | P54829 | inhibition, % at 20 µM | AID 588621;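 active means inhibition at 20 µM, scaled per plate between control wells, above about 37%, limit read from the data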;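 further: 0% = DMSO with enzyme and substrate and 100% = substrate only without enzyme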
#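 Assay system: isolated STEP enzyme / Timing: 20 min at room temperature, dark / Doses: 20 µM, 1% DMSO / Technique: fluorescence intensity, excitation 480 nm, emission 540 nm / Reagent: fluorogenic phosphatase substrate OMFP at 25 µM final / Measure: percent inhibition scaled to no-enzyme and uninhibited-enzyme controls, plate-pattern corrected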
# DNMT1 block – DNMT1 (human) enzyme inhibition. inhibition (reported as % activation of signal), % at 10 µM. DNMT1 molecular beacon, Hinp1I cleavage, fluorescence. 360,000 compounds, 0.83% hits. P26358; in the data active means inhibition above about 50%
# Rpn11 block – Rpn11 (human) deubiquitinase inhibition. O00487. human 26S proteasome, Ub4-pepOG fluorescence polarization; 20S core pre-blocked with epoxomicin. inhibition, % at 20 µM. 360,000 compounds, 0.59% hits. AID 588493;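 active means inhibition at 20 µM, scaled to each plate's controls, above about 33%, limit read from the data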
# LMPTP inh – blocks human LMPTP phosphatase; P24666; recombinant LMPTP-A, OMFP fluorogenic substrate, fluorescence intensity; inhibition, % at 20 µM; 360,000 compounds, 0.22% hits;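 active means compounds that cut the enzyme signal by at least half of the control window in the single-dose screen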;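 further: plate controls were DMSO wells with enzyme plus substrate for no effect and substrate without enzyme for full effect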
#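 Assay system: LMPTP-A phosphatase enzyme | Input: 0.625 nM enzyme | Also added: Fluorogenic phosphatase substrate OMFP at 400 µM final | Compound dosing: One test concentration per compound, 20 µM, with 3% DMSO overall | Schedule: 50 min enzyme reaction at room temperature, protected from light | Signal: Fluorescence intensity | Benchmarks: no-enzyme and uninhibited controls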
# DNMT1 inh conf – confirmation of human DNMT1 inhibitors; shares compounds with DNMT1 block; DNMT1 molecular beacon HinP1I cleavage, fluorescence; inhibition, % at 10 µM; 2,300 compounds, 8% hits;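 active means average inhibition of at least 30% in the single-concentration confirmation test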
# Beacon interf – counter-screen for DNMT1 inhibitors: spectral interference. shares compounds with DNMT1 block. DNMT1 molecular beacon spectral interference counterscreen, fluorescence 485/520. activation (fluorescence interference), % at 10 µM. 2,300 compounds, 1% hits. AID 602387;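 active means activation of at least 30% at 10 µM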;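 further: DNMT1 catalytic domain with a HinP1I cleavage step and a FAM/dabcyl DNA beacon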
# Rpn11 inh conf – Rpn11 inhibition confirmation, single concentration; purified human 26S proteasome, Ub4-pepOG fluorescence polarization; proteasome pretreated with epoxomicin; inhibition, % at 20 µM; 1,900 compounds, 29% hits; shares compounds with Rpn11 block; AID 602318
# MMP-2 counter – blocks human MMP-2, flagging nonselective RPN11 hits; AID 602330; recombinant MMP-2, FRET peptide cleavage fluorescence; inhibition, % at 20 µM; 1,900 compounds, 4% hits; shares compounds with Rpn11 block;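 further: human MMP-2 activated beforehand with APMA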
# Thrombin FP – counter-screen for RPN11 inhibitors: inhibition of bovine thrombin | shares compounds with Rpn11 block | bovine thrombin cleavage of Ub4-pepOG, fluorescence polarization | inhibition, % at 20 µM | 1,900 compounds, 13% hits | AID 602333;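 active means mean inhibition at least 40% at 20 µM, or signal 3 deviations below plate average, so some actives read negative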;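 further: plate controls were thrombin with DMSO for no effect and buffer wells lacking thrombin for full effect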
# Target sequence (P00735 whole entry, looked up): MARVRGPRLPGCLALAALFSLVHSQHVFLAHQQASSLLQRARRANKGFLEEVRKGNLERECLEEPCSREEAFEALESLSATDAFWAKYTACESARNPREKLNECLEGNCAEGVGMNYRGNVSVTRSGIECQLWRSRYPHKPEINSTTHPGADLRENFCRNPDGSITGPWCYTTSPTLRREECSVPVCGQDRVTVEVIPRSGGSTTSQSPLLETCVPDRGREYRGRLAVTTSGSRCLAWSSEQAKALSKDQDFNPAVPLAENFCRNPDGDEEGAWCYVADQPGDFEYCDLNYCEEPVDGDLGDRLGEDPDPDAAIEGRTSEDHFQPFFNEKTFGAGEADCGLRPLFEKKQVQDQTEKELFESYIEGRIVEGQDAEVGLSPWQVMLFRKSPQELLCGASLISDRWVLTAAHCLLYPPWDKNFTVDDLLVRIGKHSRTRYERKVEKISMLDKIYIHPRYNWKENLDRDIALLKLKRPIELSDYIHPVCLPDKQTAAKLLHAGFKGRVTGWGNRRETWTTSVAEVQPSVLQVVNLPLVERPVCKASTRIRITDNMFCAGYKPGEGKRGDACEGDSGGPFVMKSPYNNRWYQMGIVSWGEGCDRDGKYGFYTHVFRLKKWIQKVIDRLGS
# STEP inh conf – STEP (human) phosphatase inhibition, single concentration confirmation | shares compounds with STEP inh | recombinant STEP, OMFP fluorogenic substrate, fluorescence | 520 compounds, 32% hits | AID 623866 | inhibition, % at 20 µM; call rule not given here;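 further: 0% = enzyme with substrate plus DMSO and 100% = substrate without enzyme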
# Numbers without * were called inactive; . = not tested or not shown; + = active, no number. Unless noted, no stated cut-off is given here; in the data, active means inhibition above about 40%; inactive means the rest.
SMILES,Scp1 inh,SUMO1-SIM PPI,STEP inh,DNMT1 block,Rpn11 block,LMPTP inh,DNMT1 inh conf,Beacon interf,Rpn11 inh conf,MMP-2 counter,Thrombin FP,STEP inh conf
CN1CCN(c2ccc(CNC(=O)c3ccc(-c4cnn(C)c4)c4ccoc34)cc2)CC1,.,11,3,0,-7,5,.,.,.,.,.,.
COc1ccc(NC(=S)N2CCN(S(=O)(=O)c3ccccc3)CC2)cc1,-13,14,4,3,0,2,.,.,.,.,.,.
COc1ccccc1-c1csc(-n2ncc(C#N)c2N)n1,.,95*,61*,76*,92*,41,12,0,45*,50*,-16,19
C/C(CC(C)C)=N\NS(=O)(=O)c1ccc(C)c([N+](=O)[O-])c1,1,-6,90*,86*,-26,-1,1,10,.,.,.,-4
CCN1C(=O)[C@H]2[C@@H](c3ccc(C(F)(F)F)cc3)N[C@]3(CCCN(Cc4ccc(Cl)cc4)C3=O)[C@H]2C1=O,.,5,-1,-2,-10,0,.,.,.,.,.,.
CC(=O)c1c(O)c(C)c(O)c2c1OC1=Cc3c(c(C)nn3C)C(=O)C12C (stereo unspecified),.,-2,-2,6,2,2,.,.,.,.,.,.
O=c1c2ccccc2sc2nc(C3CCCCC3)n(Cc3ccco3)c(=O)c12,-6,-5,-2,26,-5,-1,.,.,.,.,.,.
CCOC(=O)c1sc(NC(=O)/C=C/c2c(F)cccc2Cl)nc1C,-5,1,0,60*,48*,7,0,-2,0,12,8,.
Cn1nnc(NCc2cc(Br)ccc2OCc2ccccc2F)n1,-6,1,66*,77*,-13,-1,0,5,.,.,.,24
COc1ccccc1Cc1c(-c2ccco2)nc2ccc(Cl)cn12,.,4,0,25,20,6,.,.,.,.,.,.
Nc1ccccc1Nc1cc(-c2ccccc2)[nH]n1,-11,0,-2,-11,43*,0,.,.,0,10,7,.
COc1ccc(-c2cc(C(=O)Nc3cc(Cl)ccc3O)no2)cc1,-4,-1,14,54*,51*,66*,1,7,12,-7,-5,.
COc1cccc(/C=N/Nc2ncnc3c2[nH]c2ccc(C)cc23)c1OC,20,90*,77*,60*,4,26,1,-3,.,.,.,4
O=C(CSc1nc(-c2ccc(F)cc2)nc2c1Cc1ccccc1O2)Nc1cccc(C(=O)O)c1,89*,108*,97*,99*,+,88*,6,-14,0,2,82*,13*
CC1(C)CC(=O)C(C=NCC2CCN(C(=O)Cc3ccccc3)CC2)=C(O)C1,4,70*,48*,76*,137*,15,4,2,93*,3,-8,0
OC[C@@H]1CN(Cc2ccc3c(c2)OCO3)C[C@H](n2cnc3c(NCc4ccc(F)cc4)ncnc32)O1,.,-3,-3,-3,-2,0,.,.,.,.,.,.
O=C(Cn1c2ccccc2c(=O)c2ccccc21)N/N=C/c1cc([N+](=O)[O-])ccc1N1CCCCCC1,87*,-7,89*,72*,+,66*,4,5,19,8,12,12
Cc1nnc2sc(-c3ccc(NC(=O)c4ccc(-c5ccc(Cl)cc5Cl)o4)cc3)nn12,36,31,95*,65*,+,56*,8,1,19,-41,44*,60*
CCOC(=O)Cc1csc(NC(=O)c2sc3nc4c(C)cc(C)cc4cc3c2N)n1,0,10,-1,-23,48*,0,.,.,24,-17,-2,.
Cc1nn(CC(=O)NC2C(=O)N3C(C(=O)O)=C(CSc4nnnn4C)CSC23)cc1Br (stereo unspecified),10,-1,-1,2,-5,0,.,.,.,.,.,.
COc1ccc(-c2ccc(NC(=O)c3ccc(Br)o3)cc2)nn1,50,9,42*,56*,77*,54*,5,4,13,16,-21,33*
Cc1ccc2nc(NC(=O)c3ccc(S(=O)(=O)N4CCCc5ccccc54)cc3)sc2c1,-6,1,121*,95*,41*,1,3,4,-15,-34,-14,-5
Cc1ccccc1OCc1nc2ccccc2c(=O)n1/N=C/c1c[nH]c2ccccc12,-4,1,1,8,-5,1,.,.,.,.,.,.
CCOc1ccc(NC(=O)CN(C)C(=O)CCCc2nc3ccccc3c(=O)[nH]2)cc1OCC,-2,-4,-2,2,-3,-1,.,.,.,.,.,.
CCOc1ccc2nc(NC(=O)Cn3[nH]c(=O)c4ccccc4c3=O)sc2c1,1,0,4,-8,68*,1,.,.,56*,-4,25,.
SMILES,Scp1 inh,SUMO1-SIM PPI,STEP inh,DNMT1 block,Rpn11 block,LMPTP inh,DNMT1 inh conf,Beacon interf,Rpn11 inh conf,MMP-2 counter,Thrombin FP,STEP inh conf
O=[N+]([O-])c1ccccc1Oc1ccc(S(=O)(=O)N2CCOCC2)cc1,-1,-41,-2,-1,0,0,.,.,.,.,.,.
COc1cc(/C=C(\C#N)c2nc3ccccc3o2)ccc1O,3,-88,0,7,.,9,.,.,.,.,.,.
Nc1cc(=O)[nH]c(SCC(=O)N2N=C(c3ccc(Cl)cc3)CC2c2ccco2)n1 (stereo unspecified),3,0,2,10,44*,2,.,.,3,-40,-6,.
O=C(CN1CCN(Cc2ccccc2)CC1)N/N=C/c1ccc(Br)s1,-7,-16,3,1,-5,-1,.,.,.,.,.,.
O=C(CC(=O)Nc1cccc(Cl)c1Cl)Nc1cccc(Cl)c1Cl,-11,-2,2,1,-5,-1,.,.,.,.,.,.
Cc1ccc(-c2nn(CC(=O)NCc3cc(-c4nn(C)c(=O)c5ccccc45)ccc3C)c(=O)c3ccccc23)cc1,4,0,7,57*,80*,22,0,-5,7,-20,-3,.
CCOc1ncccc1C(=O)NNC(=O)c1cccc(S(=O)(=O)Nc2ccc(OC)cc2)c1,-3,2,10,0,-2,1,.,.,.,.,.,.
Cn1c(CCCNC(=O)c2ccco2)nc2ccccc21,0,4,-1,5,16,0,.,.,.,.,.,.
